SENP6 inh = SENP6 protease inhibitors, primary screen, biochemical, luminescence, uHTS. Recombinant SENP6 catalytic domain, aminoluciferin luminescence. inhibition, % at 10 µM. hit rate 1.8% among 330,000;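 active = inhibition above about 50% at the single tested dose, limit read from the data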;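 also: plate controls were DMSO wells with enzyme for no effect and DMSO wells lacking enzyme for full effect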
SENP7 inh = SENP7 protease inhibitors, primary screen, biochemical, luminescence, uHTS. recombinant SENP7, Z-RLRGG-aminoluciferin luminescence, 40 min. Sentrin-specific protease 7 (Homo sapiens), Q9BQF6. inhibition, % at 5 µM. hit rate 1.5% among 330,000;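 active = inhibition above about 50% at the single test dose, limit read from the data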;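 also: plate controls were DMSO with enzyme for no effect and no enzyme buffer wells for full effect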
SENP1 inh = human SENP1 catalytic domain inhibitors, primary screen, biochemical, FRET, uHTS. hit rate 0.21% among 360,000. AID 624204, 2012. Sentrin-specific protease 1 (Homo sapiens), Q9P0U3. inhibition, % at 10 µM. recombinant SENP1 catalytic domain, CyPet-SUMO1-YPet FRET cleavage;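 active = inhibition at least 30% at 10 µM, raw YFP signal under a set limit, fluorescence ratio 0.5 to 1.5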;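 also: 0% = enzyme with DMSO and 100% = no enzyme wells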
Target sequence (Q9P0U3 419-644 limits assumed): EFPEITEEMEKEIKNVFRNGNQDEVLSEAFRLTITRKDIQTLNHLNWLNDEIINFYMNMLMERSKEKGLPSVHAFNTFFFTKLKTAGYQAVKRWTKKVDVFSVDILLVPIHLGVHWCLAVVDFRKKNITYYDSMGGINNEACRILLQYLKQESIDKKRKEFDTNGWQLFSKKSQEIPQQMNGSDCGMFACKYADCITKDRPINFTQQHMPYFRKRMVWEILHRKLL
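Test system: recombinant human SENP1 catalytic domain, His6-tagged / Medium: pH 8 Tris buffer with EDTA, NaCl, BME, BSA, NP40, catalase / Also added: SUMO1 FRET substrate flanked by Cypet and Ypet, 25 nM / Times: 50 min reaction at room temperature / Signal: FRET, CFP and YFP emission / Control set: no-enzyme low control and enzyme-plus-DMSO high control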
SENP8 block-1 = SENP8 protease inhibitors, primary screen, biochemical, luminescence. inhibition, % at 10 µM. hit rate 1.2% among 330,000. purified SENP8, Z-RLRGG-aminoluciferin cleavage. AID 2540, 2010; in the data active = inhibition above about 50%
Target sequence (Q96LD8 whole entry, looked up): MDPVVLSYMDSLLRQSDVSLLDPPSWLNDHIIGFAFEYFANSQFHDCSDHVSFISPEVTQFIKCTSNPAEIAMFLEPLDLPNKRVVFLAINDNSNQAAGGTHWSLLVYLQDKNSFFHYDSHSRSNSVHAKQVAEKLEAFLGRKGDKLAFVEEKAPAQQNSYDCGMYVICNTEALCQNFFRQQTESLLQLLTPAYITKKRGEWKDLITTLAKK
Platelet DG rel = inhibitors of platelet dense granule secretion, primary screen, cell-based, MLPCN, human platelets; hit rate 0.22% among 300,000; human platelet-rich plasma, SFLLRN dense granule ATP release, luminescence; inhibition, %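 (compounds screened at 7.5 µM in platelet-rich plasma)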;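 active = mean replicate score, as percent of positive control, at or above 50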
SENP8 block-2 = human SENP8 protease inhibitors, primary screen, biochemical, fluorescence, Nedd8 protein substrate, uHTS | Sentrin-specific protease 8 (Homo sapiens), Q96LD8 | recombinant SENP8 | inhibition, % at 20 µM | hit rate 0.64% among 360,000 | AID 602440, 2012; in the data active = inhibition mostly above about 40%, no sharp cut-off; inactive = mostly below about 27%
SENP8 conf = SENP8 protease inhibitors, retest, confirmation, biochemical, luminescence, single concentration; shares compounds with SENP7 inh; Recombinant SENP8, Z-RLRGG-aminoluciferin luminescence, 60 min; inhibition, % at 12.5 µM; hit rate 40% among 6,200;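 active = mean inhibition across replicates above about 50%, limit read from the data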
SENP6 conf = SENP6 protease inhibitors, confirmation, biochemical, luminescence, single concentration; inhibition, % at 12.5 µM; recombinant SENP6, Z-RLRGG-aminoluciferin luminescence; hit rate 58% among 6,200; AID 488915, 2010; shares compounds with SENP7 inh
SENP7 confirm = SENP7 protease inhibitors, retest, confirmation, biochemical, luminescence, single concentration; shares compounds with SENP7 inh; recombinant SENP7, Z-RLRGG-aminoluciferin luminescence, 40 min; inhibition, % at 12.5 µM; hit rate 69% among 6,200; AID 488917, 2010
Casp3 SENP sel = caspase-3 protease inhibitors, confirmation, selectivity assay for SENP inhibitor project, biochemical, single concentration | shares compounds with SENP7 inh | inhibition, % at 12.5 µM | purified caspase-3, Z-DEVD-aminoluciferin luminescence, 60 min | AID 488918, 2010 | hit rate 60% among 6,200;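 active = mean inhibition above about 50%, limit read from the data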;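 also: plate controls were enzyme with DMSO for no effect and wells without caspase-3 for full effect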
Target sequence (P42574 28-227 limits assumed): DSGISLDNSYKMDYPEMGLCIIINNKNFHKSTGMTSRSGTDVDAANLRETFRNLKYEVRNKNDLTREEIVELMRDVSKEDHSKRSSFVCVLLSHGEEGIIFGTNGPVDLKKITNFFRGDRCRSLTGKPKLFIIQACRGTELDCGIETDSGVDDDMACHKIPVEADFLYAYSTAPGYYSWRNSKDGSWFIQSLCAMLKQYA
SENP luc ctr = counter-screen for SENP inhibitors: luminescence interference | shares compounds with SENP7 inh | Pre-incubated SENP8/Z-RLRGG-aminoluciferin, luciferase luminescence interference | inhibition, % at 12.5 µM | hit rate 39% among 6,200;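 active = mean inhibition above about 50% when retested at one dose, limit read from the data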;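 also: plate controls were DMSO wells with completed reaction for no effect and substrate without enzyme for full effect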
* marks the source's active call; other numbers are inactive results; i = inactive; x = no result given. Hits are enriched below; roughly 2.6% of the tested compounds scored in any of these assays.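 The calls were made as follows, unless noted: active = mean inhibition above about 50% in the one-dose retest (limit read from the data); inactive = the rest.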

SMILES	SENP6 inh	SENP7 inh	SENP1 inh	SENP8 block-1	Platelet DG rel	SENP8 block-2	SENP8 conf	SENP6 conf	SENP7 confirm	Casp3 SENP sel	SENP luc ctr
Cn1cccc1C(=O)/C(C#N)=C/c1ccc(F)cc1	15	0	14	-1	0	10	x	x	x	x	x
Cc1ccc(C(=O)NCC(=O)OC(C)C(=O)NC2CCCc3ccccc32)cc1 (centres undefined)	-16	-5	2	-1	-5	11	x	x	x	x	x
O=c1[nH][nH]c(=O)c2c1[nH]c(=S)n2Cc1ccccc1	x	x	0	x	x	8	x	x	x	x	x
Cc1ccc2c(c1)c(=O)c1c3n2CCN(C(=O)CCl)C3CC1 (centres undefined)	50*	31	-17	27	3	-179	24	60*	17	5	-4
COc1cc(-c2nnc(-c3cccs3)o2)cc(OC)c1OC	-1	-4	0	-6	-2	-481	x	x	x	x	x
Cc1ccc(C(=O)Nc2ccc3c(c2)CCC3)cc1	88*	91*	0	81*	-14	10	88*	89*	98*	87*	86*
CN1CCc2c(sc(NC(=O)Cc3ccccc3)c2C(N)=O)C1	-20	-7	-29	-1	2	-65	x	x	x	x	x
O=Cc1ccc(-c2nc3ccccc3s2)o1	63*	80*	-23	70*	6	-358	-3	70*	87*	82*	23
COc1cccc2sc3ccc(NCCC4CCCN4C)cc3c(=O)c12 (centres undefined)	-8	12	-5	-21	1	9	x	x	x	x	x
O=C(CNC(=O)[C@@H]1Cc2ccccc2CN1)Nc1ccc2c(c1)OCCO2	1	3	2	5	8	4	x	x	x	x	x
CCOP(=O)(OCC)c1cccc(P(=O)(c2ccccc2)c2ccccc2)c1O	-37	-2	2	4	4	-197	x	x	x	x	x
O=C(CNc1cccc2ccccc12)N/N=C/c1ccc([N+](=O)[O-])o1	80*	39	-3	9	0	-99	22	40	12	0	-1
CCc1sc(C(=O)Nc2nc(C)cs2)cc1C	85*	65*	-2	68*	6	-44	70*	69*	92*	69*	69*
CC(NC(=O)COc1ccc(Br)cc1)C1CCCO1 (centres undefined)	6	-3	2	3	-3	1	x	x	x	x	x
CCOc1ccc2nc(NC(=O)c3ccc(C)o3)sc2c1	96*	98*	-4	94*	61*	-428	3	95*	102*	91*	10
CC(C)(C)OC(=O)N1CCC(c2c(C(=O)NCC3CCN(C4CCCC4)C3)cnn2-c2ccc(F)cc2)CC1 (centres undefined)	-15	56*	-6	-11	5	22	-15	-10	-10	-3	-12
CCn1nccc1C(=O)Nc1ccc(C(=O)OC(C)C)cc1	77*	76*	-1	67*	4	7	8	68*	88*	67*	59*
O=C1OC(c2ccccc2)=C/C1=C/c1cccs1	59*	57*	-21	38	2	11	24	37	46	35	20
O=c1ccc(-c2ccc(S(=O)(=O)Nc3ccc(F)cc3)o2)n[nH]1	12	0	0	1	-2	14	x	x	x	x	x
CN1CCN(c2ccc(NC(=O)c3cccs3)cc2)CC1	54*	39	3	28	39	1	25	24	72*	82*	47
CCOC(=O)Cn1nc(C)n(-c2ccc(C)cc2)c1=O	-3	101*	0	7	-1	5	3	1	-1	0	-1
COc1cccc(N/C=C/C(=O)c2ccc(Cl)cc2)c1	x	x	-74	x	-1	-96	x	x	x	x	x
Cc1ccc(CNc2nc3ccccc3n2C)cc1	78*	72*	1	59*	14	-13	61*	62*	91*	88*	75*
COc1ccccc1N1CCN(/N=C\c2ccccc2)CC1	-6	8	1	-6	3	10	x	x	x	x	x
Cc1ccc(F)c(NC(=S)Nc2cccc3ccccc23)c1	88*	45	-15	83*	11	-453	10	10	1	-5	-3
SMILES	SENP6 inh	SENP7 inh	SENP1 inh	SENP8 block-1	Platelet DG rel	SENP8 block-2	SENP8 conf	SENP6 conf	SENP7 confirm	Casp3 SENP sel	SENP luc ctr
O=C(NCC(=O)N1CCCC(C(F)(F)F)C1)c1cccs1 (centres undefined)	x	x	1	x	x	21	x	x	x	x	x
Oc1c(N=Nc2ccc(F)cc2)ccc2ccccc12	82*	99*	12	86*	5	42*	38	45	21	78*	12
O=C(OCC(=O)N(CCc1ccccc1)Cc1ccccc1)c1ccc(F)c(S(=O)(=O)N2CCOCC2)c1	x	x	-1	x	x	8	x	x	x	x	x
O=C(N/C(=C\c1ccccc1)C(=O)N1CCCCC1)c1ccco1	-20	-4	2	-2	3	-2	x	x	x	x	x
O=C(c1ccccc1-c1nc(-c2ccc(F)cc2)no1)N1CCCC1	-6	0	0	12	5	13	x	x	x	x	x
Cc1cc(-c2nc3ccccc3o2)c2ccccc2n1	-6	-12	1	-20	-2	-285	x	x	x	x	x
O=c1c(Cc2ccc(Cl)cc2)c(O)ccn1Cc1cccs1	-15	3	1	-3	10	4	x	x	x	x	x
COc1ccc(OC)c(N/C=C/C(=O)c2ccc(OC)c(OC)c2)c1	11	-2	-28	-5	9	-198	x	x	x	x	x
CC(=O)N(CN1C(=O)c2ccccc2C1=O)c1cccc(C)c1	-10	-6	1	-1	-5	15	x	x	x	x	x
COc1ccc(-c2cc3nc(C)n(N)c(=O)c3s2)cc1	99*	100*	-2	97*	87*	-432	99*	100*	103*	98*	99*

Bioassay records as filed in PubChem.
